{"source": "ChEMBL document CHEMBL3297687", "about": "“Eremophilane-type sesquiterpenoids with diverse skeletons from Ligularia sagitta” (J Nat Prod, 2014)", "key": {"HL-60": {"system": "HL-60", "assay": "Cytotoxicity against human HL60 cells after 48 hrs by SRB method", "format": "functional, cell-based", "conditions": "HL-60, 48 h"}, "Bacillus cereus": {"system": "Bacillus cereus", "assay": "Antibacterial activity against Bacillus cereus grown in sheep blood agar media assessed as concentration required to inhibit bacterial growth due to absence of hemolysis of erythrocytes after 18 hrs by […] broth dilution method", "format": "functional", "procedure,_shortened": "(§1)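 Colonies from overnight culture on 5% sheep blood agar were suspended in Mueller−Hinton broth to 0.5 McFarland (about 1.5 × 10^8 CFU/mL), then diluted 10-fold. Aqueous stocks (1 g/L) were used at once and doubly diluted 250−0.125 μg/mL in Mueller−Hinton broth with 5% defibrinated sheep blood. Final inoculum was 2 × 10^5−7 × 10^5 CFU/mL. Plates were incubated 18 h at 35 °C. MIC was taken as the lowest concentration with no growth, shown by absence of erythrocyte hemolysis. Triplicate; ampicillin control.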"}, "Staphylococcus aureus": {"system": "Staphylococcus aureus", "assay": "Antibacterial activity against Staphylococcus aureus grown in sheep blood agar media assessed as concentration required to inhibit bacterial growth due to absence of hemolysis of erythrocytes after 18 hrs by […] broth dilution method", "format": "functional", "procedure,_shortened": "as §1"}, "Escherichia coli": {"system": "Escherichia coli", "assay": "Antibacterial activity against Escherichia coli grown in sheep blood agar media assessed as concentration required to inhibit bacterial growth due to absence of hemolysis of erythrocytes after 18 hrs by […] broth dilution method", "format": "functional", "procedure,_shortened": "as §1"}, "[1]": {"assay": "Cytotoxicity against human […] cells after 48 hrs by SRB method", "format": "functional, cell-based"}, "Bacillus subtilis": {"system": "Bacillus subtilis", "assay": "Antibacterial activity against Bacillus subtilis grown in sheep blood agar media assessed as concentration required to inhibit bacterial growth due to absence of hemolysis of erythrocytes after 18 hrs by […] broth dilution method", "format": "functional", "procedure,_shortened": "as §1"}, "[2]": {"system": "Pectobacterium carotovorum", "assay": "Antibacterial activity against Erwinia carotovora grown in sheep blood agar media assessed as concentration required to inhibit bacterial growth due to absence of hemolysis of erythrocytes after 18 hrs by […] broth dilution method", "format": "functional", "procedure,_shortened": "as §1"}, "HeLa": {"system": "HeLa", "assay": "Cytotoxicity against human HeLa cells after 48 hrs by SRB method", "format": "functional, cell-based"}}, "data": [{"smiles": "CC(=O)[C@@]12O[C@@H]1[C@@]1(C)C(=CC2=O)[C@H](O)CC[C@@H]1C", "values": [{"measurement": "IC50", "setting": "HL-60", "result": 13, "unit": "µM"}, {"measurement": "MIC", "setting": "Bacillus cereus", "result": "> 250", "unit": "mg/L"}, {"measurement": "MIC", "setting": "Staphylococcus aureus", "result": "> 250", "unit": "mg/L"}, {"measurement": "MIC", "setting": "Escherichia coli", "result": 31.2, "unit": "mg/L"}, {"measurement": "IC50", "setting": "[1]", "result": 13, "unit": "µM"}, {"measurement": "MIC", "setting": "Bacillus subtilis", "result": "> 250", "unit": "mg/L"}, {"measurement": "MIC", "setting": "[2]", "result": 62.5, "unit": "mg/L"}, {"measurement": "IC50", "setting": "HeLa", "result": 13, "unit": "µM"}]}, {"smiles": "CC1=C2[C@@H](O)[C@]3(C)[C@@H](C)CC[C@H]4O[C@]43C[C@@]2(O)OC1=O", "values": [{"measurement": "MIC", "setting": "Bacillus cereus", "result": 62.5, "unit": "mg/L"}, {"measurement": "MIC", "setting": "Staphylococcus aureus", "result": 125, "unit": "mg/L"}, {"measurement": "MIC", "setting": "Escherichia coli", "result": 125, "unit": "mg/L"}, {"measurement": "MIC", "setting": "Bacillus subtilis", "result": 125, "unit": "mg/L"}, {"measurement": "MIC", "setting": "[2]", "result": 125, "unit": "mg/L"}]}, {"smiles": "CC1(C)S[C@@H]2[C@H](NC(=O)[C@H](N)c3ccccc3)C(=O)N2[C@H]1C(=O)O", "note": "[AMPICILLIN]", "values": [{"measurement": "MIC", "setting": "Bacillus cereus", "result": 25, "unit": "mg/L"}, {"measurement": "MIC", "setting": "Staphylococcus aureus", "result": 25, "unit": "mg/L"}, {"measurement": "MIC", "setting": "Escherichia coli", "result": 100, "unit": "mg/L"}, {"measurement": "MIC", "setting": "Bacillus subtilis", "result": 12.5, "unit": "mg/L"}, {"measurement": "MIC", "setting": "[2]", "result": 100, "unit": "mg/L"}]}, {"smiles": "C/C=C(/CO)C(=O)O[C@@H]1C2=C(C)C(=O)O[C@]2(OC)C[C@@]23O[C@@H]2CC[C@H](C)[C@@]13C", "values": [{"measurement": "IC50", "setting": "HL-60", "result": 13, "unit": "µM"}, {"measurement": "MIC", "setting": "Bacillus cereus", "result": 62.5, "unit": "mg/L"}, {"measurement": "MIC", "setting": "Staphylococcus aureus", "result": 125, "unit": "mg/L"}, {"measurement": "MIC", "setting": "Escherichia coli", "result": 62.5, "unit": "mg/L"}, {"measurement": "IC50", "setting": "[1]", "result": 13, "unit": "µM"}, {"measurement": "MIC", "setting": "Bacillus subtilis", "result": 125, "unit": "mg/L"}, {"measurement": "MIC", "setting": "[2]", "result": 125, "unit": "mg/L"}, {"measurement": "IC50", "setting": "HeLa", "result": 13, "unit": "µM"}]}, {"smiles": "C=C(CO)C(=O)O[C@@H]1C2=C(C)C(=O)O[C@@]2(O)C[C@@]23O[C@@H]2CC[C@H](C)[C@@]13C", "values": [{"measurement": "MIC", "setting": "Bacillus cereus", "result": 7.25, "unit": "mg/L"}, {"measurement": "MIC", "setting": "Staphylococcus aureus", "result": 7.25, "unit": "mg/L"}, {"measurement": "MIC", "setting": "Escherichia coli", "result": 7.25, "unit": "mg/L"}, {"measurement": "MIC", "setting": "Bacillus subtilis", "result": 15.5, "unit": "mg/L"}, {"measurement": "MIC", "setting": "[2]", "result": 7.25, "unit": "mg/L"}]}, {"smiles": "CC(=O)C1=C[C@@]2(C)C(=CC1=O)[C@H](O)CC[C@@H]2C", "values": [{"measurement": "MIC", "setting": "Bacillus cereus", "result": "> 250", "unit": "mg/L"}, {"measurement": "MIC", "setting": "Staphylococcus aureus", "result": "> 250", "unit": "mg/L"}, {"measurement": "MIC", "setting": "Escherichia coli", "result": 31.2, "unit": "mg/L"}, {"measurement": "MIC", "setting": "Bacillus subtilis", "result": "> 250", "unit": "mg/L"}, {"measurement": "MIC", "setting": "[2]", "result": "> 250", "unit": "mg/L"}]}, {"smiles": "C/C=C(/CO)C(=O)O[C@@H]1C2=C(C)C(=O)O[C@@]2(O)C[C@@]23O[C@@H]2CC[C@H](C)[C@@]13C", "values": [{"measurement": "MIC", "setting": "Bacillus cereus", "result": 15.5, "unit": "mg/L"}, {"measurement": "MIC", "setting": "Staphylococcus aureus", "result": 7.25, "unit": "mg/L"}, {"measurement": "MIC", "setting": "Escherichia coli", "result": 7.25, "unit": "mg/L"}, {"measurement": "MIC", "setting": "Bacillus subtilis", "result": 7.25, "unit": "mg/L"}, {"measurement": "MIC", "setting": "[2]", "result": 7.25, "unit": "mg/L"}]}, {"smiles": "CO[C@@]12[C@H](COC(N)=O)C3=C(C(=O)C(C)=C(N)C3=O)N1C[C@@H]1N[C@@H]12", "note": "[MITOMYCIN]", "values": [{"measurement": "IC50", "setting": "HL-60", "result": 3, "unit": "µM"}, {"measurement": "IC50", "setting": "[1]", "result": 3, "unit": "µM"}, {"measurement": "IC50", "setting": "HeLa", "result": 3, "unit": "µM"}]}]}
